Test results as given in ChEMBL document CHEMBL2021802, “Synthesis and Evaluation of the Metabolites of AMG 221, a Clinical Candidate for the Treatment of Type 2 Diabetes” (ACS Med Chem Lett, 2011).

Assays:
[1] = Clearance in Sprague-Dawley rat at 2 mg/kg, iv and 10 mg/kg, po; assay type: ADME, organism-based; details: in vivo
In short: (§1)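 Male Sprague-Dawley rats. IV dosing at 2 mg/kg in DMSO. Oral dosing at 10 mg/kg in 0.1% Tween-80/0.5% CMC/99.4% water. Reported: CL, Vss, t1/2 (terminal t1/2 where marked), MRT and oral F.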

in vivo = details: mouse, adipose tissue fat / plasma, po, 50 mg/kg
[2] = Terminal half life in Sprague-Dawley rat at 2 mg/kg, iv and 10 mg/kg, po; assay type: ADME, organism-based; details: in vivo, read-out: beta t1/2 (converted); in short: as §1
[3] = Plasma protein binding in po dosed mouse after 4 hrs; assay type: ADME, organism-based; details: read-out: PPB (converted)
[4] = Oral bioavailability in Sprague-Dawley rat at 10 mg/kg; assay type: ADME, organism-based; details: in vivo; in short: as §1
[5] = Volume of distribution at steady state in CD1 mouse at 2 mg/kg, iv and 10 mg/kg, po; assay type: ADME, organism-based; details: in vivo, read-out: Vdss
In short: (§2)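 Male CD1 mice. IV dosing at 2 mg/kg, formulated either in 20% captisol/80% water or in 10% dimethylacetamide/23% water/67% PEG 400. Oral dosing at 10 mg/kg, formulated either in 10% Pluronic F108/90% OraPlus or in 0.1% Tween-80/0.5% CMC in water. Reported: CL, Vss, t1/2 and oral F.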

[6] = Volume of distribution at steady state in Sprague-Dawley rat at 2 mg/kg, iv and 10 mg/kg, po; assay type: ADME, organism-based; details: in vivo, read-out: Vdss; in short: as §1
[7] = Oral bioavailability in CD1 mouse at 10 mg/kg; assay type: ADME, organism-based; details: in vivo; in short: as §2
[8] = Clearance in CD1 mouse at 2 mg/kg, iv and 10 mg/kg, po; assay type: ADME, organism-based; details: in vivo; in short: as §2
Plasma [9] = assay: Free plasma concentration in po dosed mouse after 4 hrs; assay type: ADME, organism-based; details: in vivo
[10] = Half life in CD1 mouse at 2 mg/kg, iv and 10 mg/kg, po; assay type: ADME, organism-based; details: in vivo; in short: as §2
[11] = Plasma concentration in mouse at 30 mg/kg, po after 6 hrs; assay type: ADME, organism-based; set-up: dose 30 mg/kg, route oral
[12] = Plasma protein binding in mouse at 30 mg/kg, po after 4 hrs; assay type: ADME, organism-based; set-up: dose 30 mg/kg, route oral; details: read-out: PPB (converted)
Mus musculus [13] = assay: Ex vivo inhibition of 11beta-HSD1 in mouse adipose tissue at 10 mg/kg, po after 4 hrs; assay type: functional
In short: (§3)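 Mice dosed orally at 10 or 30 mg/kg. Adipose 11β-HSD1 activity measured ex vivo as percent inhibition.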

[14] = Drug uptake in mouse adipose tissue fat at 30 mg/kg, po after 2 hrs; assay type: ADME, organism-based; set-up: dose 30 mg/kg, route oral; details: read-out: Drug uptake
[15] = Drug uptake in mouse adipose tissue fat at 30 mg/kg, po after 6 hrs; assay type: ADME, organism-based; set-up: dose 30 mg/kg, route oral; details: read-out: Drug uptake
Mus musculus [16] = assay: Ex vivo inhibition of 11beta-HSD1 in mouse adipose tissue at 30 mg/kg, po after 2 hrs; assay type: functional; in short: as §3
[17] = Plasma concentration in mouse at 30 mg/kg, po after 8 hrs; assay type: ADME, organism-based; set-up: dose 30 mg/kg, route oral
Mus musculus [18] = assay: Ex vivo inhibition of 11beta-HSD1 in mouse adipose tissue at 30 mg/kg, po after 4 hrs; assay type: functional; in short: as §3
[19] = molecular target: 11-beta-hydroxysteroid dehydrogenase 1 (Mus musculus, UniProt P50172); assay: Inhibition of mouse 11beta-HSD1 expressed in Escherichia coli using [3H]cortisone as substrate by scintillation proximity assay
11-beta-hydroxysteroid dehydrogenase 1, sequence (P50172 whole entry): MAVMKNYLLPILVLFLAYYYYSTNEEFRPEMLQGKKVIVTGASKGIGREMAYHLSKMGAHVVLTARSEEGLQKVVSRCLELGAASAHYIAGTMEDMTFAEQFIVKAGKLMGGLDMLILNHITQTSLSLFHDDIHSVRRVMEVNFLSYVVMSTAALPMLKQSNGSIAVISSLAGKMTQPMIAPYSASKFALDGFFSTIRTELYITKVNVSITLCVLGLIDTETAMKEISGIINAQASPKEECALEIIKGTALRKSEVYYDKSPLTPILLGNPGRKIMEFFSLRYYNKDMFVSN

[20] = Drug uptake in mouse adipose tissue fat at 30 mg/kg, po after 4 hrs; assay type: ADME, organism-based; set-up: dose 30 mg/kg, route oral; details: read-out: Drug uptake
[21] = Plasma concentration in mouse at 30 mg/kg, po after 2 hrs; assay type: ADME, organism-based; set-up: dose 30 mg/kg, route oral
[22] = Plasma concentration in mouse at 10 mg/kg, po after 4 hrs; assay type: ADME, organism-based; set-up: dose 10 mg/kg, route oral
[23] = Drug uptake in mouse adipose tissue fat at 10 mg/kg, po after 8 hrs; assay type: ADME, organism-based; set-up: dose 10 mg/kg, route oral; details: read-out: Drug uptake
[24] = Drug uptake in mouse adipose tissue fat at 30 mg/kg, po after 8 hrs; assay type: ADME, organism-based; set-up: dose 30 mg/kg, route oral; details: read-out: Drug uptake
Mus musculus [25] = assay: Ex vivo inhibition of 11beta-HSD1 in mouse adipose tissue at 10 mg/kg, po after 2 hrs; assay type: functional; in short: as §3
Plasma [26] = assay: Free plasma concentration in mouse at 30 mg/kg, po after 4 hrs; assay type: ADME, organism-based; set-up: dose 30 mg/kg, route oral; details: in vivo
In short: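 Mice dosed orally at 30 mg/kg and sampled at 4 h. Free plasma concentration calculated from total plasma level using mouse plasma protein binding.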

[27] = Plasma concentration in mouse at 10 mg/kg, po after 8 hrs; assay type: ADME, organism-based; set-up: dose 10 mg/kg, route oral
[28] = Drug uptake in mouse adipose tissue fat at 10 mg/kg, po after 6 hrs; assay type: ADME, organism-based; set-up: dose 10 mg/kg, route oral; details: read-out: Drug uptake
[29] = Half life in Sprague-Dawley rat at 2 mg/kg, iv and 10 mg/kg, po; assay type: ADME, organism-based; details: in vivo; in short: as §1
[30] = Plasma concentration in mouse at 10 mg/kg, po after 6 hrs; assay type: ADME, organism-based; set-up: dose 10 mg/kg, route oral
[31] = Drug uptake in mouse adipose tissue fat at 10 mg/kg, po after 2 hrs; assay type: ADME, organism-based; set-up: dose 10 mg/kg, route oral; details: read-out: Drug uptake
Mus musculus [32] = assay: Ex vivo inhibition of 11beta-HSD1 in mouse adipose tissue at 30 mg/kg, po after 6 hrs; assay type: functional; in short: as §3
[33] = Plasma concentration in mouse at 30 mg/kg, po after 4 hrs; assay type: ADME, organism-based; set-up: dose 30 mg/kg, route oral
[34] = Plasma concentration in mouse at 10 mg/kg, po after 2 hrs; assay type: ADME, organism-based; set-up: dose 10 mg/kg, route oral
[35] = Drug uptake in mouse adipose tissue fat at 10 mg/kg, po after 4 hrs; assay type: ADME, organism-based; set-up: dose 10 mg/kg, route oral; details: read-out: Drug uptake
Mus musculus [36] = assay: Ex vivo inhibition of 11beta-HSD1 in mouse adipose tissue at 30 mg/kg, po after 8 hrs; assay type: functional; in short: as §3

Compound: CC(C)[C@]1(C)SC(N[C@H]2C[C@@H]3CC[C@H]2C3)=NC1=O
- clearance [1]: 19.3 mL/min/kg
- Kp (in vivo): 1.34
- half-life [2]: 12.2 h
- fraction unbound at 4 h [3]: 0.099
- bioavailability [4]: 34%
- Vd [5]: 0.9 L/kg
- Vd [6]: 1.53 L/kg
- bioavailability [7]: 31%
- clearance [8]: 55.2 mL/min/kg
- Cp(f) (Plasma [9]): 240 nM
- half-life [10]: 3.32 h

Compound: CC(C)[C@]1(C)SC(N[C@H]2C[C@H]3C[C@@H]2C[C@@H]3O)=NC1=O
- concentration at 6 h [11]: 1710 nM
- clearance [1]: 7.33 mL/min/kg
- fraction unbound at 4 h [12]: 0.591
- inhibition in vivo at 10 mg/kg (Mus musculus [13]): 31%
- concentration at 2 h [14]: 4670 nM
- concentration at 6 h [15]: 2020 nM
- inhibition in vivo at 30 mg/kg (Mus musculus [16]): 51%
- bioavailability [4]: 58%
- concentration at 8 h [17]: 390 nM
- inhibition in vivo at 30 mg/kg (Mus musculus [18]): 46%
- Ki [19]: 152 nM
- concentration at 4 h [20]: 980 nM
- concentration at 2 h [21]: 19500 nM
- concentration at 4 h [22]: 1050 nM
- Vd [5]: 1.43 L/kg
- concentration at 8 h [23]: 130 nM
- concentration at 8 h [24]: 580 nM
- Vd [6]: 0.97 L/kg
- bioavailability [7]: > 100%
- inhibition in vivo at 10 mg/kg (Mus musculus [25]): 38%
- Cp(f) (Plasma [26]): 2100 nM
- clearance [8]: 24.7 mL/min/kg
- concentration at 8 h [27]: 190 nM
- concentration at 6 h [28]: 220 nM
- half-life [29]: 2.17 h
- concentration at 6 h [30]: 380 nM
- concentration at 2 h [31]: 980 nM
- inhibition in vivo at 30 mg/kg (Mus musculus [32]): 36%
- concentration at 4 h [33]: 3590 nM
- concentration at 2 h [34]: 4500 nM
- half-life [10]: 5.72 h
- concentration at 4 h [35]: 820 nM
- inhibition in vivo at 30 mg/kg (Mus musculus [36]): 36%

Compound: CC(C)[C@]1(C)SC(N[C@H]2C[C@H]3C[C@@H]2C[C@H]3O)=NC1=O
- clearance [1]: 12.3 mL/min/kg
- Ki [19]: 181 nM
- Vd [6]: 1.43 L/kg
- half-life [29]: 2.41 h

Compound: CC(C)[C@]1(C)SC(N[C@H]2C[C@H]3C[C@@H]2CC3=O)=NC1=O
- Ki [19]: 230 nM

Compound: CC(C)(O)[C@]1(C)SC(N[C@H]2C[C@@H]3CC[C@H]2C3)=NC1=O
- clearance [1]: 32 mL/min/kg
- bioavailability [4]: 53%
- Vd [6]: 0.53 L/kg
- half-life [29]: 0.24 h
